# Shn3 inh set2 = reduction of Shn3 3'UTR firefly luciferase signal, primary screen, Schnurri-3 inhibitor project, cell-based, Clone20 osteoblasts, set 2; Clone20 osteoblast Shn3 3'UTR firefly luciferase, 24 h; inhibition, % at 12.5 µM; 0.52% of 360,000 active; AID 588674, 2011;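 active = mean inhibition of at least 75% with every replicate also reaching 75%; inconclusive = mean inhibition at least 75% but some replicate below; inactive = mean inhibition below 75%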;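 also: 0% = median of neutral control wells and 100% = pilot-screen positive control compound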
# LMP1 NFkB inh = EBV LMP1-driven NF-kappaB luciferase reporter inhibitors, primary screen, cell-based, luminescence, single point; LMP1-induced NF-kappaB luciferase reporter cells; inhibition, % at 12.5 µM; 0.69% of 350,000 active; AID 504558, 2011; in the data active = inhibition above about 41%; inconclusive = no clear call, values can overlap the other calls;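 also: 0% = neutral control wells and 100% = reference inhibitor control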
# EWS-Fli inh = EWS/Fli-driven NR0B1 reporter inhibitors, primary screen, A673 cells, NR0B1 luciferase, luminescence, MLPCN library. viability-normalised. inhibition, % at 12.6 µM. 0.67% of 350,000 active;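 active = mean inhibition of at least 50% after viability correction, with every replicate also passing that limit; inconclusive = mean reaches 50% but only one of two replicates passes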;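 also: firefly luciferase signal divided by Alamar Blue viability fluorescence both relative to DMSO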
# PAX8 reporter = inhibitors of PAX8-driven TPO luciferase reporter, primary screen, RMG-I cells, single concentration; SteadyGlo, 24 h; inhibition, % at 12.6 µM; AID 652154, 2013; 1.2% of 360,000 active;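 active = mean replicate inhibition at least 60% with every replicate also reaching 60%; inconclusive = only one of the two criteria is met; inactive = mean below 60% and not all replicates reaching 60%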;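 also: luciferase light reporting Pax8 driven TPO promoter activity; plate controls were median of neutral control wells for no effect and mitoxantrone controls for full effect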
# aSyn UTR inh = MLPCN primary screen, SNCA 5' untranslated region | alpha-synuclein 5'UTR reporter, inhibitor activity | inhibition, % (tested at 7.5 µM) | 0.82% of 300,000 active | AID 1813, 2009; in the data active = inhibition above about 60%; inconclusive = no clear call, values can overlap the other calls;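 also: H4 neuroglioblastoma cells stably carrying SNCA 5'UTR luciferase fusion; 0% = DMSO wells and 100% = positive control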
# FN deposit inh = inhibitors of fibronectin matrix deposition, primary screen, AH1F cells, Alexa488-fibronectin fluorescence, plate reader; AH1F fibroblasts, overnight; inhibition, % at 12.6 µM; 0.086% of 350,000 active;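 active = mean inhibition across replicates of 30% or more, regardless of how many single replicates reach that level; inconclusive = mean under 30% yet at least half of replicates reach 30%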;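 also: positive control wells lacked labelled fibronectin entirely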
#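 test system = AH1F fibroblasts assembling fluorescent fibronectin matrix | quantity = 10000 AH1F cells per well | buffer or medium = DMEM plus 2% serum, read in PBS | doses = single dose, pinned | incubation = 1 h cell attachment, overnight exposure to compound and label | detection = fluorescence at 485 nm excitation, 525 nm emission | read-out basis = inhibition from reduced deposited-fibronectin fluorescence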
# * marks the source's active call; other numbers are inactive results; ? = inconclusive; · = no result given. This is a sample that favours compounds with a hit; in the whole collection about 2.1% have one here.
SMILES,Shn3 inh set2,LMP1 NFkB inh,EWS-Fli inh,PAX8 reporter,aSyn UTR inh,FN deposit inh
COc1ccc(-c2cc3c(=O)n(CC(=O)NCCCN4CCC(Cc5ccccc5)CC4)ncn3n2)cc1,70,16,-5,8,96*,-7
COCC#Cc1ccc([C@H]2[C@H]3CN(C(=O)C4CC4)CC(=O)N3[C@H]2CO)cc1,·,·,-4,-24,·,-4
CC(=O)OCCNc1cc(SCc2ccco2)c2nonc2c1[N+](=O)[O-],-22,3,·,·,-54,·
ON=C1c2cc(OCCN3CCCCC3)ccc2-c2ccc(OCCN3CCCCC3)cc21,-9,-56,·,·,-189,·
N=c1c2c(n(Cc3ccc(F)cc3)c3c1CCC3)CCCC2,52,2,28,69*,11,-19
CC(=O)Nc1ccc2c(c1)C(=O)N(C)[C@@H]1CC[C@H](CC(=O)NC3CCCCC3)O[C@@H]1CO2,·,·,-4,-10,·,-7
COc1cc(O)ccc1/C=N/NC(=O)c1ccc([N+](=O)[O-])cc1,3,7,8,12,8,-10
CCO[C@@H]1OC(C(=O)NCc2nc3ccccc3[nH]2)=C[C@H](C(C)(C)C)[C@H]1CCCO,34,10,53*,64*,85*,-12
C/C(=N\NC(=O)c1cc(C)nc2ccccc12)c1ccccn1,95*,29,40,26,·,7
Cc1cc([N+](=O)[O-])ccc1NC(=O)c1ccco1,-23,-9,4,-7,2,2
Cc1cccc(-n2cc(-c3ccccc3)c3c(N4CCOCC4)ncnc32)c1,25,8,-10,68*,43,5
C[C@H](CO)N1C[C@H](C)[C@H](CN(C)CC2CC2)Oc2c(NS(=O)(=O)c3cccs3)cccc2C1=O,·,·,3,-4,·,·
CC(=O)Nc1ccc(C(=O)N2CCCCC2c2cc(C(=O)Nc3cccc4c3CCCC4)no2)cc1 (stereo unspecified),2,·,24,29,·,0
CC1(C(=O)NCc2ccco2)Cc2c(-c3ccccc3)ccnc2O1 (stereo unspecified),-11,·,59*,10,·,-5
COc1ccc(CN2C(=O)C(C)Nc3ncnc(N4CCOCC4)c32)cc1 (stereo unspecified),16,3,16,69*,·,-2
COc1ccc(-c2ccc(-c3cc(=O)oc4cc(OC)c(OC)c(OC)c34)cc2)cc1F,-41,16,-37,-30,·,4
CCCCN1/C(=C/c2ccc3ccccc3[n+]2CC)Sc2ccccc21,90*,52*,·,·,80*,·
COc1cccc(-c2ccc3c(c2)[C@H]2[C@H](CCN2S(=O)(=O)c2ccccc2OC)[C@@H](CO)N3C)c1,·,·,-5,92*,·,2
Cc1ccc[n+](C2=C([O-])c3ccccc3C(=O)C2=O)c1,·,·,-22,26,·,6
C[C@H](CO)N1C[C@H](C)[C@@H](CN(C)Cc2ccc(-c3ccccc3)cc2)Oc2ncc(-c3cccnc3)cc2C1=O,·,·,69*,·,·,·
O=C(CCl)N(Cc1ccccc1)c1ccccc1,17,1,73*,108*,-13,·
COc1ccc(S(=O)(=O)NCc2ccccn2)cc1NC(=O)c1ccccc1C,0,-15,60*,15,-26,-8
CN(C)/C=C1\C(=O)ON=C1c1ccccc1,3,6,1,8,1,-8
COc1ccc(CN(C)C[C@H]2OCCCC[C@H](C)Oc3ccc(NC(=O)Nc4ccc(C(F)(F)F)cc4)cc3C(=O)N([C@@H](C)CO)C[C@@H]2C)cc1,·,·,71*,106*,·,·
Cc1cccc(NC(=O)C2COc3ccccc3O2)n1 (stereo unspecified),-10,6,-22,-13,-71,-4
SMILES,Shn3 inh set2,LMP1 NFkB inh,EWS-Fli inh,PAX8 reporter,aSyn UTR inh,FN deposit inh
CCOc1ccc(-n2c(-c3ccc(Br)cc3)c[n+]3c2CCCCC3)cc1,73,22,35,95*,-7,-2
O=C1c2cccc3c([N+](=O)[O-])ccc(c23)C(=O)N1Cc1cccnc1,49,3,38,34,-5,-13
C[C@@H]1CN([C@H](C)CO)C(=O)c2cc(NS(=O)(=O)c3ccc(F)cc3)ccc2O[C@H]1CN(C)S(C)(=O)=O,·,·,-1,·,·,·
COCCOC(=O)c1[nH]c2c(c1C)C(=O)CC(c1ccco1)C2 (stereo unspecified),66,-2,65*,46,44,6
CC(C)Oc1ccccc1C1Nc2ccccc2C(=O)N1c1ccc2c(c1)OCCO2 (stereo unspecified),-28,16,·,·,68*,·
CCC(C)Nc1nc(N)c([N+](=O)[O-])c(N2CCCCCC2)n1 (stereo unspecified),9,-4,14,77*,32,5
CCOc1cccc(/C=N/Nc2ccc(S(=O)(=O)N(CC)CC)cn2)c1O,?,57*,14,?,88*,5
Cc1ccc2c(CC(=O)OCC(=O)Nc3ccc(Cl)cn3)coc2c1,-16,3,7,119*,-4,1
Cc1ccc(O)c(C2=NNC(c3ccc(Cl)cc3)C2)c1 (stereo unspecified),-6,-4,-58,-53,-128,11
CCCN(CCC)Cc1c(C(=O)N/N=C/C(C)=C\c2ccco2)nnn1-c1nonc1N,3,-11,13,93*,16,-14
Nc1ccc(Oc2ccc([N+](=O)[O-])cc2[N+](=O)[O-])cc1,-17,-17,-21,·,3,·
CCN(CCc1ccccc1)c1ccc2c(c1)C1CC2CCN1C(=O)OCc1ccccc1 (stereo unspecified),-1,-10,4,-5,·,1
O=C(Nc1ccccc1N1CCCCC1)c1ccc([N+](=O)[O-])o1,-11,0,7,48,·,8
CCCCCn1c2c(c(=N)c3ccccc31)CCC2,68,8,22,67*,51,8
C[C@@H]1CN([C@@H](C)CO)C(=O)c2cccc(NS(=O)(=O)c3cccs3)c2O[C@@H]1CN(C)S(=O)(=O)c1cccs1,·,·,-10,3,·,·
Cc1cc(C)c(S(=O)(=O)N2CCN(C(=O)c3ccccc3OCc3c(C)noc3C)CC2)c(C)c1,20,46*,-24,-111,·,-3
CCC1=Nc2cc(C(=O)NCc3ccco3)ccc2Sc2ccc(Cl)cc21,-9,7,·,41,16,-2
C/C(=N\NC(=O)CSCc1ccccc1Cl)c1cc(O)ccc1O,63,-6,40,26,62*,2
CO[C@@H]1CN(C)C(=O)c2cc(NC(=O)C3CCCC3)ccc2OC[C@H](C)N(C)C[C@H]1C,·,·,3,8,·,2
O=C(Cc1cccnc1)N[C@@H]1CC[C@@H](CCn2cc(-c3ccccc3F)nn2)O[C@H]1CO,·,·,5,-3,·,·

# Compound activity: PubChem BioAssay, Broad Institute
